Several values for one entry are separate records, joined by “and”; a condition that tells them apart may be missing. Equal values may be shown once.
Assays:
ear pinna [1] = assay: Skin; format: in vivo, B6C3F1 mice; conditions: dermal, 28 days
Outline: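 Dosing was daily topical to both dorsal ears (25 μl/ear, acetone vehicle) in female B6C3F1 mice. Liver caudate lobe or half ear pinna was stored in RNAlater and homogenized in RLT buffer. RNA was isolated on RNeasy columns with DNase, and 1–2 μg was reverse-transcribed. TaqMan real-time PCR was read as 2−ΔΔCT vs vehicle, normalized to β-actin. Statistics: ANOVA/Dunnett's, or Kruskal-Wallis/Dunn's for unequal variance.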

[2] = PFAS concentration in serum; format: in vivo, B6C3F1 mice; conditions: dermal, 28 days
Outline: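 Serum came by cardiac puncture about 24 h after the final daily ear dose (25 μl/ear, acetone vehicle; female B6C3F1 mice). Samples underwent solid-phase extraction and LC/MS/MS. Short-chain analytes were quantified as linear isomer only; the legacy comparator was quantified as linear plus branched. Data are mean ± SE of 4–5 mice, one-way ANOVA with Dunnett's vs vehicle.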

liver = assay: Liver histopathology after 28-day dermal exposure; format: in vivo, B6C3F1 mice; conditions: 28 days, mice affected of 5
Outline: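 Female B6C3F1 mice (5/group) received 25 μl/ear on the dorsal ear surfaces daily, with acetone as vehicle. Tissues were formalin-fixed about 24 h after the last dose: liver remainder, half spleen, right kidney and half ear pinna. Sections were paraffin-embedded, cut at 5 μm and stained with H&E. A veterinary pathologist read them per STP guideline and graded 1 (minimal) to 5 (severe) by extent.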

ear pinna [3] = assay: Skin; format: in vivo, B6C3F1 mice; conditions: dermal, 28 days; remark: listed apart in the source
Outline: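 Female B6C3F1 mice (5/group) received 25 μl/ear daily to the dorsal ears in acetone. About 24 h after the last dose, tissues went into RPMI: both auricular dLNs, half spleen and one ear pinna. Single-cell suspensions were acquired on an LSR II, with populations gated per supplemental strategy and FMO gating controls. Results are mean ± SE, n=5, by one-way ANOVA.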

B6C3F1 mice = assay: Serum chemistries after 28-day dermal exposure; format: in vivo; conditions: 5%, 28 days
Outline: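 Female B6C3F1 mice received daily dorsal ear application (25 μl/ear, acetone vehicle). About 24 h after the last dose, blood was taken by cardiac puncture. Serum was separated by centrifugation and stored at −20 °C. ALKP, BUN, glucose and cholesterol were read on a Catalyst DX analyzer. Data are mean ± SE of 4–5 mice, ANOVA with Dunnett's; ALKP was also tested by linear regression (p < 0.05).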

## O=C(O)C(F)(F)C(F)(F)C(F)(F)C(F)(F)C(F)(F)F [PFHxA, perfluorohexanoic acid]
Ear pinna [1]; 1.25–5%
  skin Pparδ gene expression: no changes
Ear pinna [1]; 2.5%
  skin Flg gene expression: increased
  skin Pparγ gene expression: decreased
Ear pinna [1]; 5%
  skin Flg gene expression: increased
  skin Lor gene expression: increased
  skin PPARα gene expression: decreased
  skin Pparγ gene expression: decreased
  skin S100a8 gene expression, increase: 16.8 fold
[2]; 2.5%
  PFAS serum concentration vs vehicle: significant increase
[2]; 5%
  PFAS serum concentration vs vehicle: significant increase
liver; 1.25%
  Liver: Hypertrophy, centrilobular, hepatocyte, Mild (incidence): 0
  Liver: Hypertrophy, centrilobular, hepatocyte, Minimal (incidence): 2/5 and 2
liver; 2.5%
  Liver: Hypertrophy, centrilobular, hepatocyte, Mild (incidence): 0
  Liver: Hypertrophy, centrilobular, hepatocyte, Minimal (incidence): 5/5 and 5
liver; 5%
  Liver: Hypertrophy, centrilobular, hepatocyte, Mild (incidence): 0
  Liver: Hypertrophy, centrilobular, hepatocyte, Minimal (incidence): 5/5 and 5
Ear pinna [3]; 1.25%
  Ear CD4^+ cell number: 2.40 ± 0.36 × 10^3
  Ear CD4^+ frequency: 3.34 ± 0.09%
  Ear CD8^+ cell number: 3.38 ± 2.57 × 10^2
  Ear CD8^+ frequency: 0.48 ± 0.37%
  Ear CD45^+ cell number: 7.21 ± 1.13 × 10^4
  Ear CD45^+ frequency: 8.51 ± 0.85%
  Ear CD lib- F4/80+ DCs cell number: 5.74 ± 0.72 × 10^2
  Ear CDllb + F4/80+ DCs cell number: 22.30 ± 3.03 × 10^2
  Ear CDllb- F4/80+ DCs frequency: 0.87 ± 0.14%
  Ear CDllb- F4/80-DCs cell number: 1.47 ± 0.24 × 10^3
  Ear CDllb- F4/80-DCs frequency: 2.05 ± 0.05 %
  Ear Dendritic Cells cell number: 4.99 ± 0.68 × 10^3
  Ear Dendritic Cells frequency: 7.09 ± 0.33%
  Ear Eosinophils cell number: 2.77 ± 0.56 × 10^3
  Ear Eosinophils frequency: 3.82 ± 0.34%
  Ear NK cell number: 4.76 ± 0.96 × 10^2
  Ear NK frequency: 0.66 ± 0.07%
  Ear Neutrophils cell number: 1.18 ± 0.22 × 10^2
  Ear Neutrophils frequency: 0.17 ± 0.02%
  Ear Total Cellularity: 0.83 ± 0.09 × 10^6
Ear pinna [3]; 2.5%
  Ear CD4^+ cell number: 5.01 ± 0.60 × 10^3
  Ear CD4^+ frequency: 5.05 ± 0.25 %
  Ear CD8^+ cell number: 1.91 ± 0.23 × 10^2
  Ear CD8^+ frequency: 0.19 ± 0.02%
  Ear CD45^+ cell number: 9.82 ± 0.79 × 10^4
  Ear CD45^+ frequency: 10.91 ± 1.00 %
  Ear CD lib- F4/80+ DCs cell number: 6.58 ± 0.67 × 10^2
  Ear CDllb + F4/80+ DCs cell number: 35.80 ± 2.66 × 10^2
  Ear CDllb- F4/80+ DCs frequency: 0.67 ± 0.05%
  Ear CDllb- F4/80-DCs cell number: 2.82 ± 0.24 × 10^3
  Ear CDllb- F4/80-DCs frequency: 2.89 ± 0.19%
  Ear Dendritic Cells cell number: 9.09 ± 0.72 × 10^3
  Ear Dendritic Cells frequency: 9.30 ± 0.47%
  Ear Eosinophils frequency: 7.59 ± 0.65 %
  Ear NK cell number: 6.45 ± 0.60 × 10^2
  Ear NK frequency: 0.66 ± 0.04%
  Ear Neutrophils cell number: 4.94 ± 1.24 × 10^2
  Ear Neutrophils frequency: 0.51 ± 0.13%
  Ear Total Cellularity: 0.91 ± 0.05 × 10^6
Ear pinna [3]; 5%
  Ear CD4^+ cell number: 6.11 ± 1.17 × 10^3
  Ear CD4^+ frequency: 5.29 ± 0.32 %
  Ear CD8^+ cell number: 2.15 ± 0.46 × 10^2
  Ear CD8^+ frequency: 0.20 ± 0.04%
  Ear CD45^+ cell number: 11.50 ± 2.03 × 10^4
  Ear CD45^+ frequency: 11.22 ± 1.00 %
  Ear CD lib- F4/80+ DCs cell number: 4.22 ± 0.49 × 10^2
  Ear CDllb + F4/80+ DCs cell number: 48.30 ± 7.74 × 10^2
  Ear CDllb- F4/80+ DCs frequency: 0.39 ± 0.03 %
  Ear CDllb- F4/80-DCs cell number: 2.90 ± 0.54 × 10^3
  Ear CDllb- F4/80-DCs frequency: 2.51 ± 0.14%
  Ear Dendritic Cells cell number: 10.10 ± 1.77 × 10^3
  Ear Dendritic Cells frequency: 8.88 ± 0.39%
  Ear Eosinophils cell number: 9.87 ± 1.78 × 10^3
  Ear Eosinophils frequency: 8.60 ± 0.38 %
  Ear NK cell number: 9.94 ± 2.21 × 10^2
  Ear NK frequency: 0.85 ± 0.09 %
  Ear Neutrophils frequency: 1.13 ± 0.23 %
  Ear Total Cellularity: 0.99 ± 0.11 × 10^6
B6C3F1 mice
  serum glucose, increase compared to vehicle control: 27%

From article PMC9989852 (Food and chemical toxicology : an international journal …, 2022)
